Laboratory results from ChEMBL document CHEMBL4130570, “Characteristic α-Acid Derivatives from Humulus lupulus with Antineuroinflammatory Activities” (J Nat Prod, 2017).
The source made the active and inactive calls. No cut-off for these calls is given here.

Each compound was assayed on BV-2 (assay: Antineuroinflammatory activity in mouse BV2 cells assessed as inhibition of LPS-induced nitric oxide production at 100 uM after 24 hrs by griess assay). Conditions: not given.
Type: functional, cell-based
Summary of the method: (§1)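 BV2 microglia plated at 5 × 10^4 cells/well, exposed to compound (1, 3, 10, 30, 100 μM) together with LPS 100 ng/mL for 24 h. Nitrite in medium quantified by Griess reagent (1% sulfanilamide; 0.1% naphthylethylenediamine dihydrochloride, 2% phosphoric acid), 15 min at room temperature, absorbance 540 nm. Mean ± SE of three independent experiments.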

Structure (SMILES) | inhibition
CC(C)=CC[C@@]1(O)C(=O)C(C(=O)C(C)C)=C(O)C2=C1OC(C)(C)[C@@H](O)C2 | Active

Each compound was assayed on BV-2 (assay: Cytotoxicity against mouse BV2 cells assessed as reduction in cell viability at 1 to 100 uM after 24 hrs by MTT assay). Conditions: bv-2, 24 h.
Type: cell-based
Summary of the method: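 BV2 cells after 24 h treatment; supernatant removed, MTT 0.25 mg/mL added for 4 h at 37 °C, formazan dissolved in DMSO, absorbance read at 490 nm.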

Structure (SMILES) | Activity
CC(C)=CC[C@@]1(O)C(=O)C(C(=O)C(C)C)=C(O)C2=C1OC(C)(C)[C@@H](O)C2 | Non-Toxic
CC(C)=CCc1c(O)c2c(c(C(=O)CC(C)C)c1O)O[C@H](C(C)(C)O)C2 | Non-Toxic
CC(C)=CC[C@@]1(O)C(=O)C(C(=O)CC(C)C)=C(O)C2=C1OC(C)(C)[C@@H](O)C2 | Non-Toxic
CC(C)=CC[C@@]1(O)C(=O)C(C(=O)CC(C)C)=C(O)C2=C1O[C@H](C(C)(C)O)C2 | Non-Toxic
CC(C)=CC[C@@]1(O)C(=O)C(C(=O)CC(C)C)=C(O)C2=C1O[C@@H](C(C)(C)O)C2 | Non-Toxic
CC(C)(O)[C@H]1C[C@@](C(=O)O)([C@H]2CC(=O)OC2(C)C)C(=O)O1 | Non-Toxic
CC(C)=CC[C@@]1(O)C(=O)C(C(=O)CC(C)C)=C(O)C2=C1OC(C)(C)[C@H](O)C2 | Non-Toxic
CC(C)=CC[C@@]1(O)C(=O)C(C(=O)C(C)C)=C(O)C2=C1O[C@H](C(C)(C)O)C2 | Non-Toxic
CC(C)=CCc1c(O)cc(O)c2c(=O)cc(C(C)C)oc12 | Non-Toxic
CC(C)=CCC1(CC=C(C)C)C(=O)C(O)=C(O)C1=O [HULUPINIC ACID] | Non-Toxic
COc1cc(O)c(CC=C(C)C)c2c1C(=O)C[C@@H](c1ccc(O)cc1)O2 | Non-Toxic
CC1(C)C[C@@H](O)[C@@]23CC[C@H](O)[C@@](C)(CC[C@H]12)C3 | Non-Toxic
CC(C)=CCc1c(O)c2c(c(C(=O)CC(C)C)c1O)O[C@@H](C(C)(C)O)C2 | Non-Toxic
COc1ccc(/C=C/C(=O)c2c(O)cc(OC)c(CC=C(C)C)c2O)cc1 | Non-Toxic
CC(C)=CCC1=C2O[C@H](C(C)(C)O)C[C@@]2(O)C(=O)C(C(=O)CC(C)C)=C1O | Non-Toxic
COc1cc(O)c(CC=C(C)C)c(O)c1C(=O)/C=C/c1ccc(O)cc1 [XANTHOHUMOL] | Non-Toxic

Each compound was assayed on BV-2 (assay: Antineuroinflammatory activity in mouse BV2 cells assessed as inhibition of LPS-induced nitric oxide production after 24 hrs by griess assay). Conditions: BV-2, 24 h.
Type: functional, cell-based
Summary of the method: as §1

IC50 [µM] | Structure (SMILES)
21.4 | CC(C)=CCc1c(O)cc(O)c2c(=O)cc(C(C)C)oc12
19.5 | COc1cc(O)c(CC=C(C)C)c2c1C(=O)C[C@@H](c1ccc(O)cc1)O2
57.7 | COc1ccc(/C=C/C(=O)c2c(O)cc(OC)c(CC=C(C)C)c2O)cc1
7.92 | COc1cc(O)c(CC=C(C)C)c(O)c1C(=O)/C=C/c1ccc(O)cc1 [XANTHOHUMOL]
